Assay results gathered from unrelated publications.
RIOK1: Serine/threonine-protein kinase RIO1 (RIOK1, Homo sapiens, UniProt Q9BRS2)
EP300: Histone acetyltransferase p300 (EP300, Homo sapiens, UniProt Q09472)
ABL1 T315I: Tyrosine-protein kinase ABL1 (ABL1, Homo sapiens, UniProt P00519, T315I)

| Compound | target | test | conditions | measurement | result |
| --- | --- | --- | --- | --- | --- |
| CN(C)C1CCN(CC#Cc2nn(C3CCCC3)c3nc(NCc4ccccc4)ncc23)C1 (stereo not shown) | Misshapen-like kinase 1 (MINK1, Homo sapiens, UniProt Q8N4C8) | enzyme activity, inhibitor, FRET | 10 µM | inhibition | 55% |
| Cc1cc(O)c(C=O)c2c1C(=O)Oc1c(C)c(O)c3c(c1O2)C(O)OC3=O (stereo not shown) | N-lysine methyltransferase KMT5A (KMT5A, Homo sapiens, UniProt Q9NQR1) | cell-free assay | 10 µM | inhibition | -14% |
| Cc1ccc(Nc2nccc(N(C)c3ccc4c(C)n(C)nc4c3)n2)cc1S(N)(=O)=O | cAMP-dependent protein kinase catalytic subunit alpha (PRKACA, Bos taurus, UniProt P00517) | enzyme activity, inhibitor | 10 µM | inhibition | -19% |
| Nc1ncnc2occ(-c3ccc(NC(=O)Nc4cc(C(F)(F)F)ccc4F)cc3)c12 | RIOK1 | cell-free assay, inhibitor | 20 µM | remaining signal | 89% |
| C[S+]([O-])c1ccc(-c2nc(-c3ccncc3)c(-c3ccc(F)cc3)[nH]2)cc1 (stereo not shown) | EP300 | thermal stability, DSF | 10 µM | ΔTm | 0.35 °C |
| Cc1cc(NC(=O)c2cccc3cc(-c4cccc5[nH]nc(N)c45)ccc23)ccc1F | Tyrosine-protein kinase ABL1 (ABL1, Homo sapiens, UniProt P00519, Q252H) | enzyme activity, inhibitor | 0.1 µM | activity vs control | 88% |
| c1ccc([C@H]2O[C@H]2c2ccccc2)cc1 | Epoxide hydrolase 1 (EPHX1, Homo sapiens, UniProt P07099) | enzyme activity, substrate | pH 9 | Km | 141 µM |
| Cc1ccc(C(=O)Nc2ccc(CN3CCN(C)CC3)c(C(F)(F)F)c2)cc1C#Cc1cnc2cccnn12 | RIOK1 | enzyme activity, inhibitor | 23.5 nM | remaining activity | 98% |
| Oc1cccc(Nc2nc(-c3ccc(F)cc3F)cs2)c1 | Cholecystokinin receptor type A (CCKAR, Homo sapiens, UniProt P32238) | cell-free assay | 10 µM | inhibition | 76% |
| Oc1ccc(-c2nc(-c3ccncc3)c(-c3ccc(F)cc3)[nH]2)cc1 | EP300 | thermal stability, DSF | 10 µM | ΔTm | 0.33 °C |
| CCCOc1ccc(OC)c(F)c1C(=O)c1ccc(C(=O)N[C@@H]2CNC[C@H]2NC(=O)c2ccc3[nH]ncc3c2)cc1 | ABL1 T315I | enzyme activity, inhibitor | 10 µM | remaining activity | 85% |
| COc1cc(-c2cc(-c3ccc(N4CCNCC4)cc3)cnc2N)cc(OC)c1OC | ABL1 T315I | enzyme activity, inhibitor | 1 µM | inhibition | 57% |
| Cc1cnc(NC2CCOCC2)nc1-n1cnc(C(=O)NC(CN)c2cc(F)cc(Cl)c2)c1 (stereo not shown) | Tyrosine-protein kinase ABL1 (ABL1, Homo sapiens, UniProt P00519, Y253F) | enzyme activity, inhibitor, radiometric | 1 µM | remaining activity | 102% |
